Results collected from several papers.
Each line is one published result; the experiments were not run side by side.

With `Cc1cccc2c(C(c3ccc(/C=C/C(=O)O)s3)c3c[nH]c4c(C)cccc34)c[nH]c12` the inhibition was 1% (KG-1; cell growth or viability; 5 µM, 48 h).
The MIC of `O=C1NN=C(N=Cc2ccccc2O)C1=NNn1c(-c2ccccc2)nc2ccccc2c1=O` is reported as 111 µM (Staphylococcus; microbial growth, broth dilution; 24 h).
`COc1ccc(-c2c(-c3ccc(C#N)c(F)c3)nc(N3CCC(N)CC3)n(C)c2=O)cc1F` gave an EC50 of 0.96 nM (MOLM-13; cell growth or viability, resazurin; 96 h).
The IC50 of `C[C@@H]1[C@H](O)[C@@H](C)/C=C/C=C/C=C/C=C/C=C/C=C/C=C/[C@H](O[C@@H]2O[C@H](C)[C@@H](O)[C@H](N)[C@@H]2O)C[C@@H]2O[C@](O)(C[C@@H](O)C[C@@H](O)[C@H](O)CC[C@@H](O)C[C@@H](O)CC(=O)O[C@H]1C)C[C@H](O)[C@H]2C(=O)O` is reported as 100 nM (Leishmania panamensis; parasite growth; 24 h, promastigote).
For `CC(=O)NCN1N=C(C)C(=NNn2c(-c3ccccc3)nc3ccccc3c2=O)C1=O`, the MIC was 120 µM (Staphylococcus; microbial growth, broth dilution; 24 h).
The MIC of `OC(CN1CCOCC1)(Cn1cncn1)c1ccc(F)cc1F` (stereo not shown) is reported as 7.8 µg/mL (Aspergillus flavus; microbial growth, broth dilution; 48 h).
`O=c1[nH]cc(F)c(=O)[nH]1` gave an IC50 of 46700 nM (NRK-52E; cell growth or viability, MTT; 24 h).
`O=C(O)C(c1c[nH]c2ccccc12)c1c[nH]c2ccccc12` gave an inhibition of 23% (KG-1; cell growth or viability; 20 µM, 48 h).
With `COc1ccc(-c2ccc(-c3ccc(C(=N)N)nc3)s2)cc1` the GI50 was 1840 nM (Malme-3M; cell growth or viability, SRB).
`Clc1ccccc1C(c1ccccc1)(c1ccccc1)n1ccnc1` has an inhibition zone of 24 mm (Aspergillus flavus; microbial growth, disc diffusion; 20000 µg/mL).
